Results from ChEMBL document CHEMBL3822433, “Discovery of N-(3-fluoro-4-methylsulfonamidomethylphenyl)urea as a potent TRPV1 antagonistic template” (Bioorg Med Chem Lett, 2016).
pKi: −log10 of the molar value.

Experiments:
Assay type in all cases: cell-based; call rule not given here
[1] = biological target: T1, Transient receptor potential cation channel subfamily V member 1 (Homo sapiens, UniProt Q8NER1); assay: Agonist activity at human TRPV1 expressed in CHO cells assessed as 45Ca2+ uptake incubated for 5 mins by liquid scintillation counting analysis
T1 sequence (Q8NER1 whole entry): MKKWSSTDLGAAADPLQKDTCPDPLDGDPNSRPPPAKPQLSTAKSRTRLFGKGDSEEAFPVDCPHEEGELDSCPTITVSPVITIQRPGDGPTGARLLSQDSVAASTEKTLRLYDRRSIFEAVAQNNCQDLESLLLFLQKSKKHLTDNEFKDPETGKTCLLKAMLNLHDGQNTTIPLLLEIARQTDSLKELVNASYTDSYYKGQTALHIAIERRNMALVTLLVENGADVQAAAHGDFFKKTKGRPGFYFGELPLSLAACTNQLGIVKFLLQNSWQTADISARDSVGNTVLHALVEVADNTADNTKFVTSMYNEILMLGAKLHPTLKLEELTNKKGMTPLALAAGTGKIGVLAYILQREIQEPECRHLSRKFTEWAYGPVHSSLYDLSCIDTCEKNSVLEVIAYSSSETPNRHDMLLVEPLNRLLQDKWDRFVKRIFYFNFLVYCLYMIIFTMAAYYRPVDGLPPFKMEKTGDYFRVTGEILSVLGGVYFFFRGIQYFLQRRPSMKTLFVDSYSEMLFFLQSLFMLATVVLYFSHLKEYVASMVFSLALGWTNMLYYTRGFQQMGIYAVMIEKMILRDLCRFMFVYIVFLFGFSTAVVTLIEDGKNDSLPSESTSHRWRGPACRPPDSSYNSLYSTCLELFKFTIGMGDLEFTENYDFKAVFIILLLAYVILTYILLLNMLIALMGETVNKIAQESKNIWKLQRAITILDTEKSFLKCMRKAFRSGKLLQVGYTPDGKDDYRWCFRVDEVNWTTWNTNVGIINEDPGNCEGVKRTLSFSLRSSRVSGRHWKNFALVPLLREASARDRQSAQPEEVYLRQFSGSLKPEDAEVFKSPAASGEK
Outline: (§1)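 Human TRPV1 heterologously expressed in CHO cells; 45Ca2+ uptake measured. Maximal response defined with saturating capsaicin (1 μM). Mean ± SEM of at least three experiments. Where shown, % agonism refers to test concentrations of 3–30 μM.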

[2] = biological target: T1, Transient receptor potential cation channel subfamily V member 1; assay: Antagonist activity at human TRPV1 expressed in CHO cells assessed as inhibition of capsaicin-induced 45Ca2+ uptake incubated for 5 mins by liquid scintillation counting analysis
[3] = biological target: T1, Transient receptor potential cation channel subfamily V member 1; assay: Displacement of [3H]-resiniferatoxin from human TRPV1 expressed in CHO cells incubated for 60 mins by scintillation counting analysis
Outline: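 Competition binding against [3H]-resiniferatoxin using human TRPV1 heterologously expressed in CHO cells; Ki reported. Mean ± SEM of at least three experiments.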

[4] = biological target: T1, Transient receptor potential cation channel subfamily V member 1; assay: Antagonist activity at human TRPV1 expressed in CHO cells assessed as inhibition of capsaicin-induced 45Ca2+ uptake preincubated for 15 mins prior to capsaicin challenge measured after 5 mins by liquid scintillation counting analysis
Outline: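 Human TRPV1 heterologously expressed in CHO cells; cells pre-incubated with antagonist for 15 min, then challenged with capsaicin (30 nM) and 45Ca2+ uptake measured. Dose-dependent inhibition was used to derive Ki(ant), correcting for capsaicin–antagonist competition. Values are mean ± SEM of at least three experiments.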

[5] = biological target: T1, Transient receptor potential cation channel subfamily V member 1; assay: Antagonist activity at human TRPV1 expressed in CHO cells assessed as inhibition of capsaicin-induced 45Ca2+ uptake preincubated for 30 mins prior to capsaicin challenge measured after 5 mins by liquid scintillation counting analysis
Outline: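 CHO cells heterologously expressing human TRPV1 were given a 30 min pre-incubation with antagonist before challenge with capsaicin (30 nM). Capsaicin-stimulated 45Ca2+ uptake was read out, and Ki(ant) was derived from dose-dependent inhibition, allowing for competition with capsaicin. Values are mean ± SEM, with n ≥ 3 experiments.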

[6] = biological target: T1, Transient receptor potential cation channel subfamily V member 1; assay: Antagonist activity at human TRPV1 expressed in CHO cells assessed as inhibition of capsaicin-induced 45Ca2+ uptake at 3 to 30 uM incubated for 5 mins by liquid scintillation counting analysis
[7] = biological target: T1, Transient receptor potential cation channel subfamily V member 1; assay: Agonist activity at human TRPV1 expressed in CHO cells assessed as 45Ca2+ uptake at 3 to 30 uM incubated for 5 mins by liquid scintillation counting analysis; outline: as §1

CC1CCN(c2nc(C(F)(F)F)ccc2CNC(=O)Nc2ccc(CNS(C)(=O)=O)c(F)c2)CC1
EC50 [1]: Not Active
pKi [2]: 7.90
pKi [3]: 8.17

Cc1cccc(N(C(=O)NCc2ccc(C(F)(F)F)nc2N2CCC(C)CC2)c2ccc(NS(C)(=O)=O)c(F)c2)c1
EC50 [1]: Not Active
pKi [4]: 5.66
pKi [5]: 6.07
pKi [3]: 6.31

CC1CCN(c2nc(C(F)(F)F)ccc2CNC(=O)N(C)c2ccc(NS(C)(=O)=O)c(F)c2)CC1
EC50 [1]: Not Active
pKi [2]: 7.23
pKi [3]: 5.94

CC1CCN(c2nc(C(F)(F)F)ccc2CNC(=O)C(C)c2ccc(CNS(C)(=O)=O)c(F)c2)CC1 (stereo unspecified)
EC50 [1]: Not Active
pKi [2]: 7.56
pKi [3]: 6.64

CC1CCN(c2nc(C(F)(F)F)ccc2CCNC(=O)C(C)c2ccc(NS(C)(=O)=O)c(F)c2)CC1 (stereo unspecified)
EC50 [1]: Not Active
pKi [2]: 7.02
pKi [3]: 7.27

CC1CCN(c2nc(C(F)(F)F)ccc2CNC(=O)Nc2ccc(NS(C)(=O)=O)c(F)c2)CC1
EC50 [1]: Not Active
pKi [2]: 6.83
pKi [3]: 7.08

CC1CCN(c2nc(C(F)(F)F)ccc2CCNC(=O)Nc2ccc(NS(C)(=O)=O)c(F)c2)CC1
pKi [3]: 6.68
inhibition [6]: 49%
Activity [7]: 29%

CC1CCN(c2nc(C(F)(F)F)ccc2CNC(=O)NCc2ccc(CNS(C)(=O)=O)c(F)c2)CC1
EC50 [1]: Not Active
pKi [2]: 6.70
pKi [3]: 6.39

CC1CCN(c2nc(C(F)(F)F)ccc2CNC(=O)NCc2ccc(NS(C)(=O)=O)c(F)c2)CC1
EC50 [1]: Not Active

CC1CCN(c2nc(C(F)(F)F)ccc2CNC(=O)C(C)c2ccc(NS(C)(=O)=O)c(F)c2)CC1 (stereo unspecified)
EC50 [1]: Not Active

CC1CCN(c2nc(C(F)(F)F)ccc2CNC(=O)[C@@H](C)c2ccc(NS(C)(=O)=O)c(F)c2)CC1
EC50 [1]: Not Active

CC1CCN(c2nc(C(F)(F)F)ccc2CNC(=O)NC(C)c2ccc(NS(C)(=O)=O)c(F)c2)CC1 (stereo unspecified)
EC50 [1]: Not Active
pKi [2]: 7.55
pKi [3]: 7.50
